# SENP6 block – blocks the human protease SENP6 | inhibition, % at 10 µM | hit rate 1.8% among 330,000 | AID 2599 | Q9GZR1 | Recombinant SENP6 catalytic domain, aminoluciferin luminescence;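 active means inhibition above about 50% at the single tested dose, limit read from the data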
# SENP8 block-1 – SENP8 (human) protease inhibition. recombinant SENP8, Nedd8 substrate fluorescence. Q96LD8. AID 602440. hit rate 0.64% among 360,000. inhibition, % at 20 µM; in the data active means inhibition mostly above about 40%, no sharp cut-off; inactive means mostly below about 27%
# Target sequence (Q96LD8 whole entry, looked up): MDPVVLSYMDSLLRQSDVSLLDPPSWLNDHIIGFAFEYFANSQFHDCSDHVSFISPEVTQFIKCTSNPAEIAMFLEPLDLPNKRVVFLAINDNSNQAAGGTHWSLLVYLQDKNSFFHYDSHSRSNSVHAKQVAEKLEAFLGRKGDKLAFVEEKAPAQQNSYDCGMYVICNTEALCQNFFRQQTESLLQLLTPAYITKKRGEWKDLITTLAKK
# SENP1 FRET inh – inhibitors of human SENP1 SUMO protease catalytic domain | Q9P0U3 | recombinant SENP1 catalytic domain, CyPet-SUMO1-YPet FRET cleavage | inhibition, % at 10 µM | hit rate 0.21% among 360,000;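 active means inhibition at least 30% at 10 µM, raw YFP signal under a set limit, fluorescence ratio 0.5 to 1.5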
# Target sequence (Q9P0U3 419-644 limits assumed): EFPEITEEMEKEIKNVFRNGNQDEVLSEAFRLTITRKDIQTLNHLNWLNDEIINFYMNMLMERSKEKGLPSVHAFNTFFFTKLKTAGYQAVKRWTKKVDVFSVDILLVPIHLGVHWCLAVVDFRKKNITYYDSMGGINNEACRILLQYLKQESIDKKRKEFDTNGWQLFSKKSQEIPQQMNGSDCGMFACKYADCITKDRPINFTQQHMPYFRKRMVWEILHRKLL
#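 System: Recombinant human SENP1 catalytic domain, His6-tagged | Incubation: Enzyme reaction for 50 min at room temperature, dark | Medium: Tris pH 8 with BME, BSA, NP40 and catalase | Also added: 25 nM SUMO1 FRET substrate | Compound: 10 µM single point, 0.5% DMSO | Measured by: FRET fluorescence in CFP and YFP emission channels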
# SENP7 block – blocks the human protease SENP7; Q9BQF6; recombinant SENP7, Z-RLRGG-aminoluciferin luminescence, 40 min; inhibition, % at 5 µM; hit rate 1.5% among 330,000; AID 434973;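 active means inhibition above about 50% at the single test dose, limit read from the data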
# SENP8 block-2 – inhibitors of human SENP8 protease; Q96LD8; purified SENP8, Z-RLRGG-aminoluciferin cleavage, luminescence; inhibition, % at 10 µM; hit rate 1.2% among 330,000; AID 2540; in the data active means inhibition above about 50%
# Platelet DG rel – modulates dense granule release in human platelets; AID 1663; inhibition, %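 (compounds screened at 7.5 µM in platelet-rich plasma)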; human platelet-rich plasma, SFLLRN dense granule ATP release, luminescence; hit rate 0.22% among 300,000;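 active means mean replicate score, as percent of positive control, at or above 50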
# SENP8 conf – human SENP8 inhibition, confirmed; hit rate 40% among 6,200; Recombinant SENP8, Z-RLRGG-aminoluciferin luminescence, 60 min; AID 488912; inhibition, % at 12.5 µM; shares compounds with SENP7 block;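 active means mean inhibition across replicates above about 50%, limit read from the data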
# SENP6 confirm – confirmation of human SENP6 protease inhibitors; shares compounds with SENP7 block; recombinant SENP6, Z-RLRGG-aminoluciferin luminescence; inhibition, % at 12.5 µM; hit rate 58% among 6,200; AID 488915
# SENP7 conf – human SENP7 inhibition, confirmed; shares compounds with SENP7 block; recombinant SENP7, Z-RLRGG-aminoluciferin luminescence, 40 min; inhibition, % at 12.5 µM; hit rate 69% among 6,200; AID 488917
# Casp3 SENP sel – inhibits human caspase-3 in SENP selectivity test | shares compounds with SENP7 block | purified caspase-3, Z-DEVD-aminoluciferin luminescence, 60 min | inhibition, % at 12.5 µM | hit rate 60% among 6,200;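 active means mean inhibition above about 50%, limit read from the data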
# Luc interf – counter-screen for SENP inhibitors: luminescence interference. shares compounds with SENP7 block. Pre-incubated SENP8/Z-RLRGG-aminoluciferin, luciferase luminescence interference. inhibition, % at 12.5 µM. hit rate 39% among 6,200. AID 488919;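 active means mean inhibition above about 50% when retested at one dose, limit read from the data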
# A number is an active result; 0 = inactive; - = no result shown. Only some compounds are listed: those with a hit (about 2.6% of all), similar ones and a draw of the others.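 How the source made its calls, unless noted: active means mean inhibition above about 50% in the one-dose retest (limit read from the data); inactive means the rest.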
SMILES,SENP6 block,SENP8 block-1,SENP1 FRET inh,SENP7 block,SENP8 block-2,Platelet DG rel,SENP8 conf,SENP6 confirm,SENP7 conf,Casp3 SENP sel,Luc interf
COc1cccc(/C=C/c2ccc3cccc(O)c3n2)c1,93,0,0,92,89,0,92,95,102,90,66
O=C1C=C(NCc2ccccc2)c2ccccc2C1=O,-,0,0,-,-,0,-,-,-,-,-
COc1cc(/C=C2/SC(=S)N(Cc3ccccc3)C2=O)cc(Cl)c1O,-,46,0,-,-,0,-,-,-,-,-
Cc1[nH]n(-c2ccccc2)c(=O)c1N=Nc1ccc(C(=O)O)cc1,0,0,0,0,0,0,-,-,-,-,-
C=CCOc1ccc(CN(C)C(=O)c2ccc(CNS(=O)(=O)c3ccc(C)c(C)c3)cc2)cc1,0,0,0,0,0,-,-,-,-,-,-
CCCCn1c(N)c(N(CC(C)C)C(=O)C2CCN(S(=O)(=O)c3ccc(Cl)cc3)CC2)c(=O)[nH]c1=O,0,0,0,0,0,0,-,-,-,-,-
CN1CCN(c2oc(-c3ccccc3)nc2S(=O)(=O)c2ccc(Br)cc2)CC1,0,0,0,0,0,0,-,-,-,-,-
Cc1ccc(N=C/C(C(=O)C(F)(F)F)=C(\O)c2ccco2)cc1Cl,68,0,0,59,0,0,0,0,0,0,54
Cc1cc(C(=O)O)ccc1N/C=C1\CCCC(C)C1=O (stereo not given),79.5,0,0,0,76.5,0,0,88.9,98.6,62.3,88.0
Cc1ccccc1NC(=O)C(=O)Nc1ccccc1C,0,0,0,80,0,0,-,-,-,-,-
CCc1ccc(-c2cc(C)no2)cc1S(=O)(=O)N1CCCN(Cc2ccc(F)cc2)C1,0,0,0,0,0,0,-,-,-,-,-
CC1(C(=O)NS(=O)(=O)c2ccccc2Cl)CCN1C(=O)c1ccccc1 (stereo not given),-,0,0,-,-,-,-,-,-,-,-
C[C@@H]1CCCCO[C@@H](CN(C)C(=O)C2CCCCC2)[C@@H](C)CN([C@H](C)CO)C(=O)c2cc(NC(=O)NC3CCCCC3)ccc2O1,-,0,0,-,-,-,-,-,-,-,-
COc1ccc(-n2ncc3c2CC(C)(C)CC3NC(=O)c2ocnc2C)cc1 (stereo not given),0,0,0,0,0,0,-,-,-,-,-
Cc1ccc(N2C(=O)c3ccc(N)cc3C2=O)cc1C,65,0,0,51,0,0,63,60,86,54,63
COc1cc(F)c(C(=O)NC(C)(C)CO)cc1OC,0,0,0,0,0,0,-,-,-,-,-
Cc1ccnc(NC(=O)/C=C/c2cccs2)c1,86.0,0,0,67.2,57.0,0,71.4,70.6,90.8,82.8,0
Cc1ccccc1NCC(=O)N/N=C/c1c(C)c(C(=O)c2ccc(Cl)cc2)n2ccccc12,0,0,0,0,0,0,-,-,-,-,-
Cc1ccc(NC(=O)CN(C)S(=O)(=O)c2ccc(Cl)s2)c(O)c1,0,0,0,0,0,-,-,-,-,-,-
c1cncc(-c2nc(-c3ccc4c(c3)OCO4)cs2)c1,73,0,0,69,0,0,0,69,87,61,0
CC(C)(C)OC(=O)C[C@H]1C/C=C\C[C@H](CC(=O)NCCO)C(=O)N2CCC[C@@H]2COC1=O,0,0,0,0,0,-,-,-,-,-,-
O=C(CC1Sc2ccccc2NC1=O)NNc1cccc(Cl)c1Cl (stereo not given),-,0,0,-,-,-,-,-,-,-,-
O=C(O)c1ccc2c3n(nc2c1)-c1ccc(Cl)cc1CO3,98,-,-,94,94,0,98,99,103,98,96
CCOC(=O)c1ccc(-c2ccc3c(c2)CCC3)nc1C,60,0,0,70,53,0,57,57,80,0,0
COc1ccc(NC(C)C(=O)N/N=C/c2ccccc2OCc2cccc(Br)c2)cc1 (stereo not given),0,0,0,93,0,0,0,0,0,0,0

# From PubChem BioAssay
